The nature of experiment [1]: inhibitors of TNFa-induced NFkB p65 translocation, primary screen, imaging, HUVEC, MLSMR starter and 10KST1 sets (AID 438;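 active = inhibition above 20% together with a positive visual image hit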;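 note: compound added about 3h40 before a 20 min TNFalpha stimulation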;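 for inhibition: signal is the nuclear over cytoplasmic p65 intensity ratio per well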). The note with it: HUVEC TNFa-induced p65 nuclear translocation; cell count: measured here: nuclei count (cytotoxicity indicator), at 2.08 µM; inhibition: at 2 µM, stronger effect = higher value, 0% TNFa-plus-vehicle, 100% no-TNFa wells.
Experiment [2] is described as follows: endothelial E-selectin expression blockers – imaging, HUVEC, immunofluorescence, MLSMR starter and 10KST1 sets, primary screen (AID 487;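 active = visually confirmed hit in the image check and inhibition above 20%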;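 for inhibition: signal is fraction of cell area covered by stained E-selectin grains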;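 for nuclei count: 100% = median nuclei count of all wells on the same plate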). As to conditions: HUVEC TNFalpha-induced E-selectin immunofluorescence imaging, at 2 µM; inhibition: stronger effect = higher value; nuclei count: measured here: cell number, toxicity.
A short description of experiment [3]: Primary imaging screen for DUSP6 inhibitors that restore phospho-Erk in transfected HeLa cells, chemical complementation (AID 609;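 active = compounds giving at least 50% inhibition in the cell-based MKP-3 phosphatase rescue imaging test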;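 for inhibition: phospho-Erk level distribution per well compared with pooled transfected vehicle control wells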). As to conditions: HeLa MKP-3 transfected, phospho-Erk imaging KS statistic, at 10 µM, cells stimulated with TPA for 15 min.
Experiment [4] has as its target Dual specificity protein phosphatase 6 (Homo sapiens) (UniProt Q16828). The experiment is described as above. The note with it: HeLa MKP-3 transfected, phospho-Erk imaging KS statistic; at 10 µM; stronger effect = higher value; cells stimulated with TPA for 15 min.
Experiment [5] concerns the target Voltage-gated potassium channel subunit beta-2 (Rattus norvegicus) (UniProt P62483). Put plainly: inhibitors of rat Kvbeta2 reductase activity – biochemical, NADPH fluorescence, primary screen (AID 622;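 active = fluorescence slope higher than the sample average by over 3 SD, cut at about -0.22 in these data, passing the limit was not always enough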;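 note: slope of raw intensity against log time taken from 70 to 1610 s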). As to conditions: recombinant KvBeta, 4-cyanobenzaldehyde reduction, at 10 µM, stronger effect = higher value.
Experiment [6] shares this target. Put plainly: enhancers of rat Kvbeta2 NADPH turnover – biochemical, NADPH fluorescence, primary screen (AID 623;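 active = NADPH fluorescence slope more negative than the mean of all samples by about 3 SD, 99.7% confidence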;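 note: fluorescence intensity change per second fitted from 20 to 320 s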). The note with it: Recombinant KvBeta, NADPH fluorescence decrease slope, 10 min; at 10 µM; stronger effect = lower value.
Experiment [7] has as its target Alpha-2C adrenergic receptor (Homo sapiens) (UniProt P18825). Description: compounds altering alpha2C-coupled GIRK flux – cell-based, HEK293 alpha2C/GIRK1/2, thallium flux, primary screen (AID 624;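 active = fluorescence slope after compound addition differing from the mean of all screened samples at 99.7% confidence, in either direction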;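 note: slope of fluorescence ratio to pre-addition baseline per second over 15 to 24 s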). The note with it: thallium flux BTC fluorescence, at 10 µM, actives lie on both sides.
Experiment [8] can be described thus: inhibitors of larval lipid processing in zebrafish, primary screen, whole organism, PED6 fluorescence, gall bladder and intestine (AID 686;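 active = a full or partial loss of lipid-probe fluorescence in the fish gall bladder, intestine or both, judged by eye; inactive = no fluorescence loss, or compound toxic to the fish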;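 note: larvae 5 to 7 days old with five fish per well; signal comes from phospholipase A2 cleavage of quenched PED6 carried via bile; overnight exposure to compound and PED6 before scoring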). The note with it: Zebrafish larvae PED6 lipid processing, fluorescence scoring; screened at 20 µM (by protocol). A digest of the protocol: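 Test system – live zebrafish larvae aged 5-7 days, whole organism · Buffer or medium – E3 fish medium · Reagent – quenched phospholipase substrate PED6, 100 nM final, ingested by larvae · Doses – 20 µM single dose · Incubation – overnight compound and PED6 incubation · Technique – visual fluorescence microscopy scoring of gall bladder, gut · Read-out basis – visual per-well fluorescence inhibition score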

The nature of experiment [9]: loss of swimming-algae plug formation – whole organism, Chlamydomonas reinhardtii, WT vs cilia-less mutant, absorbance, 96-well, primary screen (AID 463189).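 Note: 0% = wild type cc124 cells in DMSO and 100% = ciliumless bld1 mutant cells.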 As to conditions: Chlamydomonas reinhardtii gravitaxis, OD600 absorbance, 2 days; at 10 µM; stronger effect = higher value.
The mark [10] stands for this setting: measured here: cell density z-score.
The mark [11] stands for this setting: measured here: nuclear c-Myc green intensity z-score.
The mark [12] stands for this setting: measured here: nuclear pErk red intensity z-score, stronger effect = higher value.

SMILES strings stand for the structures. Calls of active or inactive are those of the source.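 Rule for the calls, unless noted: active = inhibition at or above 50% relative to wild type and mutant plate controls; inactive = inhibition below 50%.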

Alpha-2C adrenergic receptor (Homo sapiens), sequence (P18825 whole entry, looked up): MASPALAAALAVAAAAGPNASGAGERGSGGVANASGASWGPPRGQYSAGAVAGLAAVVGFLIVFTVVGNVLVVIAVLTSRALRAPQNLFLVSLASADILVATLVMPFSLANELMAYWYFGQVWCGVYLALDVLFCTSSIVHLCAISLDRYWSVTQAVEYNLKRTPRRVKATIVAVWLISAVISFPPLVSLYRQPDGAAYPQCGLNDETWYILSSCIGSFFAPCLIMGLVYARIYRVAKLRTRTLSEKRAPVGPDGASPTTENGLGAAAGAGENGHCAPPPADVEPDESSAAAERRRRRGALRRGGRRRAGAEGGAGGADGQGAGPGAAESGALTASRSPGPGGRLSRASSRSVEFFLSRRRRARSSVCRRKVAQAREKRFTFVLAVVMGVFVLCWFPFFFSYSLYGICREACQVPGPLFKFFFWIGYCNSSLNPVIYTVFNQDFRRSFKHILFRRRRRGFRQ
Voltage-gated potassium channel subunit beta-2 (Rattus norvegicus), sequence (P62483 whole entry, looked up): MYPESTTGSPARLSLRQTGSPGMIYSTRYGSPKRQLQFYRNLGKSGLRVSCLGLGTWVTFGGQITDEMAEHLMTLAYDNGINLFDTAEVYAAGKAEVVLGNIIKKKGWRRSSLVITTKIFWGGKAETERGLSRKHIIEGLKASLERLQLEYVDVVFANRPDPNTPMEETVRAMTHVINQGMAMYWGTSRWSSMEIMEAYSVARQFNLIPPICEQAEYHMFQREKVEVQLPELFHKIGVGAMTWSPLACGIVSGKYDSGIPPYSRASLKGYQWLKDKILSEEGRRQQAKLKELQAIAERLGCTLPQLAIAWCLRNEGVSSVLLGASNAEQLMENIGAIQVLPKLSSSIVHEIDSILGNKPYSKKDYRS
Dual specificity protein phosphatase 6 (Homo sapiens), sequence (Q16828 whole entry, looked up): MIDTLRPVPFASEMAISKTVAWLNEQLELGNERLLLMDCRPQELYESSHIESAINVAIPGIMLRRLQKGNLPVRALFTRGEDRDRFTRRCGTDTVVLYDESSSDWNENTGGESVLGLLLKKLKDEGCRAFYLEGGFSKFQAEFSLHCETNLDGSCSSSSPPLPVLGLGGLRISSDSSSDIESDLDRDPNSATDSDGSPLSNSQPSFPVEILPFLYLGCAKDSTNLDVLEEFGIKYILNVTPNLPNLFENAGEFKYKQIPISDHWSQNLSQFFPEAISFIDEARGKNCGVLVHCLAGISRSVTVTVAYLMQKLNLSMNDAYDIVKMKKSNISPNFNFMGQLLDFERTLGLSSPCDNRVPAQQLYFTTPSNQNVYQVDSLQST

For orientation: inhibition means the drop in the measured response relative to a control, in per cent. For `CCOP(=O)(c1ccccc1)C1(C#N)CCCC1` (stereo unspecified), the cell count in experiment [1] was found to be 492. In addition, the inhibition in experiment [1] was -9.6% (inactive); in experiment [2] it was -215% (inactive); in experiment [4], -3.98% (inactive); in [9] it was 4.97% (inactive). The compound also showed a nuclei count in experiment [2] of 150%. The z-score in experiment [3] (setting [10]) is -1.11; in [3] (setting [11]), -1.86; in [3] (setting [12]) it was 0.943. In addition, the fluorescence slope in experiment [5] is -0.513 (inactive). In addition, the NADPH fluorescence slope in experiment [6] is -0.000169 (inactive). For the same compound, in experiment [7], the slope was 0.00467 (inactive). Besides, the outcome in experiment [8] is “inactive; toxic”.

For `COc1ccccc1C(CC(=O)Nc1nccs1)c1ccco1` (stereo unspecified), the cell count in experiment [1] was 354. In addition, the inhibition in [1] is -14.3% (inactive); in experiment [2], -98.9% (inactive); in experiment [4], 1.75% (inactive); in experiment [9], 31.8% (inactive). This compound also yielded a nuclei count in experiment [2] of 155%. The z-score is -0.704 in [3] (setting [10]), -0.887 in experiment [3] (setting [11]) and -0.714 in [3] (setting [12]). Further, in experiment [5], the fluorescence slope was -0.398 (inactive). In experiment [6], the NADPH fluorescence slope was -7.2e-05 (inactive). For the same compound, the slope in experiment [7] is 0.00663 (inactive). The compound was called inactive in experiment [8].

On to `CC1(C)Cc2c(sc(NC(=O)c3ccc(Br)o3)c2C#N)CO1`, for which, in experiment [1], the cell count worked out at 406. For the same compound, the inhibition is -17.8% (inactive) in [1], -330% (inactive) in experiment [2], 7.48% (inactive) in [4] and 8.5% (inactive) in [9]. This compound also had a nuclei count in experiment [2] of 140%. Also, the z-score in experiment [3] (setting [10]) was 0.838; in [3] (setting [11]), -0.788; in experiment [3] (setting [12]) it was -0.494. In experiment [5], the fluorescence slope is -0.371 (inactive). The NADPH fluorescence slope in experiment [6] was -1.6e-05 (inactive). In experiment [7], the slope is 0.00697 (inactive). Also, the compound was called inactive in experiment [8].

On to `CC(=O)OCc1c(COC(C)=O)[n+](=O)c2ccccc2n1[O-]`, for which, in experiment [1], the cell count came out at 523. In addition, the inhibition in [1] is -7% (inactive); in [2], -114% (inactive); in experiment [4], 2.46% (inactive); in experiment [9] it was 17% (inactive). The nuclei count in [2] stood at 156%. Besides, the z-score in [3] (setting [10]) is 0.0201; in experiment [3] (setting [11]), -0.163; in [3] (setting [12]) it was -0.453. Besides, in [5], the fluorescence slope is -0.322 (inactive). In experiment [6], the NADPH fluorescence slope is 1.5e-05 (inactive). In addition, in [7], the slope was 0.00492 (inactive). Moreover, in experiment [8], the result was inactive.

As for `Cc1nc(NS(=O)(=O)c2ccccc2)sc1NC(=O)OCCN(C)C`, the cell count in experiment [1] came to 362. Further, the inhibition is -18.9% (inactive) in experiment [1], -107% (inactive) in experiment [2], 24.3% (inactive) in experiment [4] and 34.8% (inactive) in experiment [9]. The same compound gave a nuclei count in experiment [2] of 130%. Moreover, the z-score in experiment [3] (setting [10]) is 1.66; in experiment [3] (setting [11]), -0.339; in [3] (setting [12]), -0.337. Also, the fluorescence slope in experiment [5] is -0.331 (inactive). Further, the NADPH fluorescence slope in experiment [6] was 2.1e-06 (inactive). In addition, the slope in experiment [7] was 0.00439 (inactive). Besides, the call in experiment [8] was inactive.

As to `Clc1ccc(-c2nnc3sc(Cc4cccs4)nn23)cc1`, the cell count in [1] turned out to be 671. For the same compound, the inhibition in experiment [1] is -3.4% (inactive); in [2], -156% (inactive); in experiment [4], 22.7% (inactive); in experiment [9] it was 19.8% (inactive). For the same compound, in experiment [2], the nuclei count is 134%. Besides, the z-score is 0.365 in experiment [3] (setting [10]), -1.12 in experiment [3] (setting [11]) and -1.66 in experiment [3] (setting [12]). For the same compound, the fluorescence slope in experiment [5] was -0.451 (inactive). Besides, the NADPH fluorescence slope in [6] was -4.9e-05 (inactive). Moreover, the slope in experiment [7] is 0.00474 (inactive). Also, the call in experiment [8] was inactive.

As to `CCOC(=O)CC(=O)CSc1nc(N)c(C#N)c(-c2ccc(Cl)cc2)c1C#N`, the cell count in experiment [1] amounted to 405. In addition, the inhibition in experiment [1] is -9.9% (inactive); in [2], -43.1% (inactive); in experiment [4], -6.48% (inactive); in experiment [9] it was -7.76% (inactive). In [2], this compound yielded a nuclei count of 99.2%. Moreover, the z-score in [3] (setting [10]) was 1.08; in experiment [3] (setting [11]), -0.959; in [3] (setting [12]) it was -2.04. Besides, the fluorescence slope in experiment [5] is -0.318 (inactive). Besides, the NADPH fluorescence slope in experiment [6] is 1.7e-05 (inactive). In [7], the slope was 0.00603 (inactive). Further, the compound was called inactive in experiment [8].

Values taken from PubChem BioAssay.
